# Laboratory results reported in ChEMBL document CHEMBL1127550 (J Med Chem, 1994).
# Assays:
# Mus musculus [1] = test: Mean difference between rectal temperature measured at time zero and rectal temperature measured at 10 min at 3.125 (mg/kg) intravenous dose in 6 mice; assay type: ADME, organism-based; conditions: in vivo
# In short: (§1)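 Male MF1 mice (23-29 g), drug dispersed with two parts Tween 80 by weight in 0.9% saline, injected iv at time zero; Tween 80 vehicle control. Rectal thermistor probe inserted 3 cm, read shortly before time zero and at 10 min; change = difference. Mice unrestrained in separate cages, ambient 20-22 °C. Means ± SE, Dunnett's test versus vehicle.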
# Mus musculus [2] = test: Mean number of squares entered(counts) over a 5 min period after placement in the center of a walled arena marked out in 16 squares of equal size at 1.5625 (mg/kg) intravenous dose in 6 mice; assay type: ADME, organism-based; conditions: in vivo
# In short: (§2)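 Male MF1 mice (23-29 g) given drug iv at time zero (Tween 80/saline dispersion; vehicle control). Each mouse was placed immediately in the centre of a 30 × 30 cm walled arena divided into 16 equal squares. Squares entered from 0 to 5 min were counted. Ambient 20-22 °C, means ± SE, Dunnett's test against vehicle.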
# Mus musculus [3] = test: Mean difference between rectal temperature measured at time zero and rectal temperature measured at 10 min at 1.5625 (mg/kg) intravenous dose in 6 mice; assay type: ADME, organism-based; conditions: in vivo; in short: as §1
# Mus musculus [4] = species on record: Mus musculus; test: Tested for potency towards inhibition of the twitch response in mouse vas deferens; assay type: functional
# In short: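 Vasa deferentia from albino MF1 mice were mounted at 0.5 g initial tension in Mg2+-free Krebs at 37 °C, gassed 95% O2/5% CO2, and stimulated electrically (0.5 ms pulses). Increasing doses were added after washout; twitch amplitude at 14-15 min post-addition was compared with the pre-drug final minute. IC50 came from nonlinear-regression sigmoid log concentration-response curves, n = 6-8 tissues.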
# Mus musculus [5] = test: Mean percentage time spend immobile on ring between 5 and 10 min at 3.125 (mg/kg) intravenous dose in 6 mice; assay type: ADME, organism-based; conditions: in vivo
# In short: (§3)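 In male MF1 mice (23-29 g) dosed iv at time zero with a Tween 80/saline dispersion, each animal was placed at 5 min on a 5.5-cm horizontal ring on a 16-cm stalk. The percentage of the 5-min session spent immobile was scored. Ambient 20-22 °C, means ± SE, Dunnett's test versus vehicle.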
# Mus musculus [6] = test: Mean number of squares entered(counts) over a 5 min period after placement in the center of a walled arena marked out in 16 squares of equal size at 3.125 (mg/kg) intravenous dose in 6 mice; assay type: ADME, organism-based; conditions: in vivo; in short: as §2
# Mus musculus [7] = test: Mean percentage time spend immobile on ring between 5 and 10 min at 1.5625 (mg/kg) intravenous dose in 6 mice; assay type: ADME, organism-based; conditions: in vivo; in short: as §3
# Mus musculus [8] = test: Mean percentage time spend immobile on ring between 5 and 10 min at 6.25 (mg/kg) intravenous dose in 6 mice; assay type: ADME, organism-based; conditions: in vivo; in short: as §3
# Mus musculus [9] = test: Mean difference between rectal temperature measured at time zero and rectal temperature measured at 10 min at 6.25 (mg/kg) intravenous dose in 6 mice; assay type: ADME, organism-based; conditions: in vivo; in short: as §1
# Mus musculus [10] = test: Mean number of squares entered(counts) over a 5 min period after placement in the center of a walled arena marked out in 16 squares of equal size at 10 (mg/kg) intravenous dose in 6 mice; assay type: ADME, organism-based; conditions: in vivo; in short: as §2
# Mus musculus [11] = test: Mean difference between rectal temperature measured at time zero and rectal temperature measured at 10 min at 10 (mg/kg) intravenous dose in 6 mice; assay type: ADME, organism-based; conditions: in vivo; in short: as §1
# Mus musculus [12] = test: Mean number of squares entered(counts) over a 5 min period after placement in the center of a walled arena marked out in 16 squares of equal size at 6.25 (mg/kg) intravenous dose in 6 mice; assay type: ADME, organism-based; conditions: in vivo; in short: as §2
# Mus musculus [13] = test: Mean percentage time spend immobile on ring between 5 and 10 min at 10 (mg/kg) intravenous dose in 6 mice; assay type: ADME, organism-based; conditions: in vivo; in short: as §3
# Cannabinoid receptor [14] = target: T1, Cannabinoid receptor (Rattus norvegicus, UniProt Q9QZN9+P20272); test: Binding affinity for the cannabinoid receptor in the absence of phenylmethanesulfonyl fluoride (PMSF) was determined in rat fore brain membranes; assay type: cell membranes, Membrane
# Cannabinoid receptor [15] = target: T1, Cannabinoid receptor; test: Binding affinity for the cannabinoid receptor in the presence of phenylmethanesulfonyl fluoride (PMSF) was determined in rat fore brain membranes; assay type: cell membranes, Membrane
smiles,measurement,setting,value
CCCCC/C=C\C/C=C\C/C=C\C/C=C\CCCC(=O)N[C@H](C)CO [METHANANDAMIDE],Body temperature,Mus musculus [1],1.5 °C
same,Hypokinesia,Mus musculus [2],76.8 Counts
same,Body temperature,Mus musculus [3],0.27 °C
same,IC50,Mus musculus [4],12 nM
same,Ring immobility,Mus musculus [5],87.4%
same,Hypokinesia,Mus musculus [6],26.5 Counts
same,Ring immobility,Mus musculus [7],40.2%
CCCCC/C=C\C/C=C\C/C=C\C/C=C\CCCC(=O)NCCO [ANANDAMIDE],Ring immobility,Mus musculus [8],93.9%
same,Body temperature,Mus musculus [9],-3.18 °C
same,Hypokinesia,Mus musculus [10],14.7 Counts
same,Body temperature,Mus musculus [11],-1.43 °C
same,Hypokinesia,Mus musculus [12],10.2 Counts
same,IC50,Mus musculus [4],52 nM
same,Ring immobility,Mus musculus [13],64.2%
CCCCC/C=C\C/C=C\C/C=C\C/C=C\CCCC(=O)NC[C@H](C)O,Ki,Cannabinoid receptor [14],158 nM
same,Ki,Cannabinoid receptor [15],26 nM
same,IC50,Mus musculus [4],47 nM
CCCCC/C=C\C/C=C\C/C=C\C/C=C\CCCC(=O)N[C@@H](C)CO,IC50,Mus musculus [4],230 nM
CCCCC/C=C\C/C=C\C/C=C\C/C=C\CCCC(=O)NC[C@@H](C)O,Ki,Cannabinoid receptor [14],> 2950 nM
same,Ki,Cannabinoid receptor [15],119 nM
same,IC50,Mus musculus [4],100 nM
